Activity calls are given as the source filed them. The calls are words filed in the database; no cut-off is given here.
Tests used:
[1] = biological target: Histone-lysine N-methyltransferase NSD2 (Homo sapiens, UniProt O96028, E1009K); assay: Inhibition of NSD2 E1009K mutant (unknown origin) using SAM as substrate preincubated for 10 mins followed by substrate addition measured after 4 hrs by AlphaLISA method
[2] = biological target: Histone-lysine N-methyltransferase, H3 lysine-36 specific (Homo sapiens, UniProt Q96L73); assay: Inhibition of NSD1 (unknown origin) using SAM as substrate preincubated for 10 mins followed by substrate addition measured after 4 hrs by AlphaLISA method
[3] = biological target: Histone-lysine N-methyltransferase EZH2 (Homo sapiens, UniProt Q15910); assay: Inhibition of EZH2 (unknown origin) using SAM as substrate preincubated for 10 mins followed by substrate addition measured after 4 hrs by HTRF method
Method in brief: (§1)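 HTRF assay: inhibitor plus enzyme preincubated 10 min at room temperature, then peptide/SAM mix added and incubated at room temperature. Antibody and SA-XL665 detection mix added for 1 h in subdued light. Emission read at 665 and 620 nm; IC50 from two separate experiments.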

[4] = biological target: Histone-lysine N-methyltransferase 2A (Homo sapiens, UniProt Q03164); assay: Inhibition of MLLI (unknown origin) using SAM as substrate preincubated for 10 mins followed by substrate addition measured after 4 hrs by HTRF method; method in brief: as §1
[5] = biological target: Histone-lysine N-methyltransferase 2B (Homo sapiens, UniProt Q9UMN6); assay: Inhibition of MLL4 (unknown origin) using SAM as substrate preincubated for 10 mins followed by substrate addition measured after 4 hrs by HTRF method; method in brief: as §1
[6] = biological target: Histone-lysine N-methyltransferase, H3 lysine-79 specific (Homo sapiens, UniProt Q8TEK3); assay: Inhibition of DOT1L (unknown origin) using SAM as substrate preincubated for 10 mins followed by substrate addition measured after 4 hrs by AlphaLISA method
[7] = system: RS4-11; assay: Antiproliferative activity against human RS4-11 cells assessed as reduction in cell viability incubated for 6 days by CCK8 assay; type: functional, cell-based; details: dose 1-100 µM, time 6.0 day
Method in brief: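 Cells seeded in triplicate at 6000–20000 per well and left 24 h, then exposed to increasing concentrations for a further 6 days. Viability read with CCK-8 and growth IC50 derived from the dose–response.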

[8] = system: KMS-11; assay: Antiproliferative activity against human KMS-11 cells assessed as reduction in cell viability at 1 to 100 uM by CCK8 assay; type: functional, cell-based; details: dose 1-100 µM, time 6.0 day, TDE = time-dependent effect
[9] = system: MV4-11; assay: Induction of cell cycle arrest in human MV4-11 cells assessed as G0/G1 phase incubated for 72 hrs by ribonucleaseA/propidium iodide staining based flow cytometry analysis; type: functional
Method in brief: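 Cell cycle by PI: cells exposed for 72 h at 5 and 10 µM vs vehicle, washed twice, fixed overnight in pre-cooled 70% ethanol, then stained 45 min at room temperature with ribonuclease A and PI. Acquired on FACSCanto and phase fractions modelled.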

[10] = Half life in CD-1 mouse at 2 mg/kg, ip measured up to 24 hrs by LC-MS/MS; type: ADME, organism-based; details: in vivo
Method in brief: (§2)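 CD-1 mice given a single 2 mg/kg dose i.p. or i.v. (n = 3 per group). Blood sampled at 0, 0.083, 0.25, 0.5, 1, 2, 4, 6, 8 and 24 h and centrifuged for plasma, with internal standard added. Plasma deproteinized with methanol/acetonitrile (1:1), supernatant diluted with acetonitrile/water, and compound measured by LC/MS/MS.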

[11] = Half life in CD-1 mouse at 2 mg/kg, iv measured up to 24 hrs by LC-MS/MS; type: ADME, organism-based; details: in vivo; method in brief: as §2
[12] = MRT in CD-1 mouse at 2 mg/kg, ip measured up to 24 hrs by LC-MS/MS; type: ADME, organism-based; details: in vivo
Method in brief: (§3)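 CD-1 mice dosed at 2 mg/kg i.p. or i.v., n = 3 per group. Blood sampled at 0, 0.083, 0.25, 0.5, 1, 2, 4, 6, 8 and 24 h and spun for plasma. Internal standard added, deproteinized with methanol/acetonitrile (1:1), supernatant diluted and analysed by LC/MS/MS.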

[13] = MRT in CD-1 mouse at 2 mg/kg, iv measured up to 24 hrs by LC-MS/MS; type: ADME, organism-based; details: in vivo; method in brief: as §3
[14] = system: RS4-11; assay: Antitumor activity against human RS4-11 cells xenografted in SCID mouse assessed as tumor growth inhibition at 50 mg/kg, ip qd administered consecutively for 21 days relative to control; details: RS4-11, ip, 504 h, read-out: TGI
[15] = biological target: Protransforming growth factor alpha (Homo sapiens) (UniProt P01135); assay: Inhibition of TGFA transcriptional activity in human KMS-11 cells assessed as reduction in H3K36 methylation at 10 uM measured after 72 hrs by chip q-PCR analysis; type: cell-based
Method in brief: (§4)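 KMS11 cells treated with test agent or DMSO. ChIP with magnetic-bead enzymatic chromatin IP kit using anti-H3K36me2, anti-histone H3 and IgG control antibodies. H3K36me2 quantified by qPCR with primers spanning the promoter regions of TGFA, MET, PAK1 and RRAS2.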

[16] = biological target: Ras-related protein R-Ras2 (Homo sapiens) (UniProt P62070); assay: Inhibition of RRAS2 transcriptional activity in human KMS-11 cells assessed as reduction in H3K36 methylation at 10 uM measured after 72 hrs by chip q-PCR analysis; type: cell-based; method in brief: as §4
[17] = system: RS4-11; assay: Induction of apoptosis in human RS4-11 cells incubated for 72 hrs by annexin-V/FITC and propidium iodide staining based flow cytometry analysis; type: functional, cell-based; details: dose 5-10 µM
[18] = system: KMS-11; assay: Induction of apoptosis in human KMS-11 cells incubated for 72 hrs by annexin-V/FITC and propidium iodide staining based flow cytometry analysis; type: functional, cell-based; details: dose 5-10 µM
[19] = system: RS4-11; assay: cells; details: Homo sapiens, RS4-11, 72 h, read-out: Activity
[20] = system: KMS-11; assay: cells; details: Homo sapiens, KMS-11, 72 h, read-out: Activity
[21] = system: MV4-11; assay: cells; details: Homo sapiens, MV4-11, 72 h, read-out: Activity
[22] = system: U2932; assay: Antiproliferative activity against human U2932 cells assessed as reduction in cell viability incubated for 6 days by CCK8 assay
[23] = system: OPM-2; assay: Antiproliferative activity against human OPM-2 cells assessed as reduction in cell viability incubated for 6 days by CCK8 assay
[24] = system: MV4-11; assay: Antiproliferative activity against human MV4-11 cells assessed as reduction in cell viability incubated for 6 days by CCK8 assay
[25] = system: Jurkat; assay: Antiproliferative activity against human Jurkat cells assessed as reduction in cell viability incubated for 6 days by CCK8 assay
[26] = system: KARPAS-422; assay: Antiproliferative activity against human KARPAS-422 cells assessed as reduction in cell viability incubated for 6 days by CCK8 assay
[27] = Inhibition of PAK1 transcriptional activity in human KMS-11 cells assessed as reduction in H3K36 methylation at 10 uM measured after 72 hrs by chip q-PCR analysis

Sequence of Histone-lysine N-methyltransferase 2B (Q9UMN6 whole entry): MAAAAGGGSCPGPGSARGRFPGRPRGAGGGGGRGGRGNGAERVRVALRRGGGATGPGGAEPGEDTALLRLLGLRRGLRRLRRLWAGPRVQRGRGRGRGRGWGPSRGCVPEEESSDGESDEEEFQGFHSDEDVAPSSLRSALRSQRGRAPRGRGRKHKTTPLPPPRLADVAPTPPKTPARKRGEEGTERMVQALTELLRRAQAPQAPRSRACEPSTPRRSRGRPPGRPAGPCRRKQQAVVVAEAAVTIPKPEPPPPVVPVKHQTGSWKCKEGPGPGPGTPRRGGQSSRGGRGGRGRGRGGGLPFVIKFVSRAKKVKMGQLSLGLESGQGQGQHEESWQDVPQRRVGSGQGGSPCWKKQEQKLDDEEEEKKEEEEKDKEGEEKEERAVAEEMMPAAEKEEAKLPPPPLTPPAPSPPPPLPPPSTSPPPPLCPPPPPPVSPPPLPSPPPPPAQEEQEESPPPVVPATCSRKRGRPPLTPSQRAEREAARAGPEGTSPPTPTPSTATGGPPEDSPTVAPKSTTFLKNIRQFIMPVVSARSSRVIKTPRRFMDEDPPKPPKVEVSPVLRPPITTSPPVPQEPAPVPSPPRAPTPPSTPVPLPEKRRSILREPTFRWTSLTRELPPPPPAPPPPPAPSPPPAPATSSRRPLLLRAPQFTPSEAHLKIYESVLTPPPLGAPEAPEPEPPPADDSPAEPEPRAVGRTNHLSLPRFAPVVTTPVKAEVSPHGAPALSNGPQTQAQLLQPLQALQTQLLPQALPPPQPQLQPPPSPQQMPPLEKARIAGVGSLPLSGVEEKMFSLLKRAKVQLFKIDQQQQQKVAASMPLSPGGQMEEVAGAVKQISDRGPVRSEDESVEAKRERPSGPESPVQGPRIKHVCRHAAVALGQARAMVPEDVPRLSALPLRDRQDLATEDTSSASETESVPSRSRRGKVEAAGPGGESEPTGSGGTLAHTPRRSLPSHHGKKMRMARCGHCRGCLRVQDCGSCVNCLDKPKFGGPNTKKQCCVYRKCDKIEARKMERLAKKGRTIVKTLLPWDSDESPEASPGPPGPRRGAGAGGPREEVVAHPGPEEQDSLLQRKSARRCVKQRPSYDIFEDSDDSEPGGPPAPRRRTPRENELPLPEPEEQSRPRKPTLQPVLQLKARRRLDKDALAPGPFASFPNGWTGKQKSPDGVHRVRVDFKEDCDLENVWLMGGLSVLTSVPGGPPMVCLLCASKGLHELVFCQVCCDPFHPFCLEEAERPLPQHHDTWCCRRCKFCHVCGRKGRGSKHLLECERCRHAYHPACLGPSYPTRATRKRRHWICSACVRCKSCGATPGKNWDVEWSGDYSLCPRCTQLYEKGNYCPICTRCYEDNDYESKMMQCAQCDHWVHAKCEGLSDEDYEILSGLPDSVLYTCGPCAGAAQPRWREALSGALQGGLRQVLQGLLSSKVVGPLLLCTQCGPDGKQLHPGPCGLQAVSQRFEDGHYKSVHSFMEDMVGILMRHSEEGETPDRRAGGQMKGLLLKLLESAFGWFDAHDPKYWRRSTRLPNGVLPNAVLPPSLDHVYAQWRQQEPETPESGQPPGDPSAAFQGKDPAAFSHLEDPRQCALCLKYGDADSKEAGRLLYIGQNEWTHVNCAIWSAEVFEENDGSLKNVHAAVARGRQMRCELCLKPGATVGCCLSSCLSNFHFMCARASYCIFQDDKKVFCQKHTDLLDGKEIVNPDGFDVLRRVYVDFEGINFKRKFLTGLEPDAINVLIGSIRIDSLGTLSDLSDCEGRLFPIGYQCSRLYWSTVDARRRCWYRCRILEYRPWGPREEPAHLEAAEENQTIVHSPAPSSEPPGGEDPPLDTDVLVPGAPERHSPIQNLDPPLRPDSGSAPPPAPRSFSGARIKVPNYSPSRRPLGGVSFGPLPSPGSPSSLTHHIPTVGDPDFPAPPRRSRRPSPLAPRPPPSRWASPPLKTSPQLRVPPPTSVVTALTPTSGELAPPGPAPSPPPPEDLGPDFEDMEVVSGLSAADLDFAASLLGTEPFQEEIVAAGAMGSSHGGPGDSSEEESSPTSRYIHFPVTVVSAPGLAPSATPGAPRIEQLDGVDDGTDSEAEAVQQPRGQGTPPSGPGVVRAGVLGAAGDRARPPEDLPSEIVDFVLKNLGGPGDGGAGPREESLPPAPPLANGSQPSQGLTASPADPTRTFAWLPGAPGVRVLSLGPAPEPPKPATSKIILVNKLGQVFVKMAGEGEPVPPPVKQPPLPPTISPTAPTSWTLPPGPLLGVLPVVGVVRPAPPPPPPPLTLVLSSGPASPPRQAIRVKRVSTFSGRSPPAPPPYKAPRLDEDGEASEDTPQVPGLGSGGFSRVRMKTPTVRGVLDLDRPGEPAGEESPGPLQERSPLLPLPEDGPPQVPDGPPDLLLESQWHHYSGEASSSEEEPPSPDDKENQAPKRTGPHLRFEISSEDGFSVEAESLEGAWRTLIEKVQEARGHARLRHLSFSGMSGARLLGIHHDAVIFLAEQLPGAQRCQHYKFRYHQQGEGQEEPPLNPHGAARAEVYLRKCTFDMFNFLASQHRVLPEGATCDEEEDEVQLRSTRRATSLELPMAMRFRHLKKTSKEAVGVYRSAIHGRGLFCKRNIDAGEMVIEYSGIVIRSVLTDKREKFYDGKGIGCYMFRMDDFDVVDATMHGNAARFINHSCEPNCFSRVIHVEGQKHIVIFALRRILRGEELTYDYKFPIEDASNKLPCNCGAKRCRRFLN
Sequence of Histone-lysine N-methyltransferase NSD2 (O96028 whole entry, looked up, stated change not applied): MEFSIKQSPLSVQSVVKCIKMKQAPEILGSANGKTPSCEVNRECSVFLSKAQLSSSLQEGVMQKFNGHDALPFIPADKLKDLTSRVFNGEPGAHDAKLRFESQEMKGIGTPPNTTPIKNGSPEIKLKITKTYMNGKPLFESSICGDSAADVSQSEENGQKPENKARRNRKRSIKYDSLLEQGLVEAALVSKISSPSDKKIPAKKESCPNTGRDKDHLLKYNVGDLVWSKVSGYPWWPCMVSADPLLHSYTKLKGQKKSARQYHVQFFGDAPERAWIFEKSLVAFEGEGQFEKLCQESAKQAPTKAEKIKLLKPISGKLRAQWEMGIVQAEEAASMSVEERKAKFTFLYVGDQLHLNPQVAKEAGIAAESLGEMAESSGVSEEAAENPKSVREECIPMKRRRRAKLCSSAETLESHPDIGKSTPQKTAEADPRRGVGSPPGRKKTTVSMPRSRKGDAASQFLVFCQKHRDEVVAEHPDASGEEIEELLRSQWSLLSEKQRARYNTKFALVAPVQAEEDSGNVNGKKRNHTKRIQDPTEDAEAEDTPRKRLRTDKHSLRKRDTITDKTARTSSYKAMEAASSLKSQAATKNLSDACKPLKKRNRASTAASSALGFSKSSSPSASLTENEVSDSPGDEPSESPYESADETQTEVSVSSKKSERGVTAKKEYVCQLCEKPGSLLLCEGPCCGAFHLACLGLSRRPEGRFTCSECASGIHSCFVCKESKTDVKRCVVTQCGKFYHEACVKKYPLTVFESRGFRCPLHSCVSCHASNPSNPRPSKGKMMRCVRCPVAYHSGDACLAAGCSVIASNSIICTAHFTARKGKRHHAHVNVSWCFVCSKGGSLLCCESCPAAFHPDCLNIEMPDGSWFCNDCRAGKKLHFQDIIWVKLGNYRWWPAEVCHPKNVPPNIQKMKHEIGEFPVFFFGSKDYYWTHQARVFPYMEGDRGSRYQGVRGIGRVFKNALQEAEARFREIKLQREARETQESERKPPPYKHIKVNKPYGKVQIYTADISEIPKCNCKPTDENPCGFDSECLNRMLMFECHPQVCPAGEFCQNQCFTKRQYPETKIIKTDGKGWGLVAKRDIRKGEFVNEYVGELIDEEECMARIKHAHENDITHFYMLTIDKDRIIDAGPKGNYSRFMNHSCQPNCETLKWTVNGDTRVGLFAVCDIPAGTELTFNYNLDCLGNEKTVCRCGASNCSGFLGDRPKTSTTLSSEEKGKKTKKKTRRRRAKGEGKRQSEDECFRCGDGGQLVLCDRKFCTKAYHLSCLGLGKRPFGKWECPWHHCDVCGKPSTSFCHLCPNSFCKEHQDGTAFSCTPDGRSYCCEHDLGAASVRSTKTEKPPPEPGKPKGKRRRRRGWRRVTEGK
Sequence of Histone-lysine N-methyltransferase EZH2 (Q15910 whole entry): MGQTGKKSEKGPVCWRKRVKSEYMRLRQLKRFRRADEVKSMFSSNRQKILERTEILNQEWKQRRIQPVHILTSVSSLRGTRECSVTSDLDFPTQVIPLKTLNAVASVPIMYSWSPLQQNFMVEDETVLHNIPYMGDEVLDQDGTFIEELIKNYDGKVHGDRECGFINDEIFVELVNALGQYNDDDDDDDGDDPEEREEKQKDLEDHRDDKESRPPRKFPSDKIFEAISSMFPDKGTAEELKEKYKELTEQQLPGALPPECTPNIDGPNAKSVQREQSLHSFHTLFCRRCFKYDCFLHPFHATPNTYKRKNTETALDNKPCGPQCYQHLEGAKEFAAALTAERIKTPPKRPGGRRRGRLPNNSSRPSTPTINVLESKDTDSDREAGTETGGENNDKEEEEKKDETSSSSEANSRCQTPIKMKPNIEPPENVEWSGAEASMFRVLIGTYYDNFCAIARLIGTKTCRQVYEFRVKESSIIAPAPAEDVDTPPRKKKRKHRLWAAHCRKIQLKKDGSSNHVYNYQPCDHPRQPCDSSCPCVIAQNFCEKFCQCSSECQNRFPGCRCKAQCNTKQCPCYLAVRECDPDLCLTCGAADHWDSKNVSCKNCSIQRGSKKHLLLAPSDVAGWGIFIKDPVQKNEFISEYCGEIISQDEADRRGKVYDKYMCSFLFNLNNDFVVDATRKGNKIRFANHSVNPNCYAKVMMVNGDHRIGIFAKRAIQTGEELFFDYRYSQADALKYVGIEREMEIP
Sequence of Protransforming growth factor alpha (Homo sapiens) (P01135 whole entry): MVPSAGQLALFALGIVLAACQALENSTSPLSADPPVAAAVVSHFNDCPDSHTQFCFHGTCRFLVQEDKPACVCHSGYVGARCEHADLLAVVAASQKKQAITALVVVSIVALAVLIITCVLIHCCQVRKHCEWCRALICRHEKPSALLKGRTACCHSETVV

Compound: Cl.Nc1cccc2c(S(=O)(=O)NCc3ccccc3)cccc12
- IC50 [1]: 3.1 µM
- IC50 [2]: > 20 µM
- IC50 [3]: > 20 µM
- IC50 [4]: > 20 µM
- IC50 [5]: > 20 µM
- IC50 [6]: > 20 µM
- Activity [7]: Dose-Dependent Effect
- Activity [8]: Tde
- Activity [9]: inactive
- half-life [10]: 33.6 min
- half-life [11]: 39.6 min
- MRT [12]: 31.9 min
- MRT [13]: 23.8 min
- inhibition in vivo at 50 mg/kg [14]: 37.2%
- inhibition [15]: Active
- inhibition [16]: Active
- Activity [17]: Dose-Dependent Effect
- Activity [18]: Dose-Dependent Effect
- viability at 10 µM [19]: 3.53%
- viability at 5 µM [20]: 58.7%
- viability at 5 µM [21]: 94.4%
- Activity [22]: Active
- Activity [23]: Active
- Activity [24]: Active
- Activity [25]: Active
- Activity [26]: Active
- inhibition [27]: Active
